The text below walks through data of ChEMBL document CHEMBL1148707, “Inhibition of the bacterial heme oxygenases from Pseudomonas aeruginosa and Neisseria meningitidis: novel antimicrobial targets” (J Med Chem, 2007).

Structures are written as SMILES. pKd: −log10 of the molar value. The source made the active and inactive calls. No cut-off for these calls is given here.

The test system of one assay is Neisseria meningitidis. Nature of the assay: Inhibition of Neisseria meningitidis heme oxygenase-mediated biliveridin production in Escherichia coli BL21 at 1500 uM. A digest of the protocol: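 E. coli BL21(DE3) with leaky nm-HO expression grown overnight (16 h) in LB with 100 µg/mL ampicillin, with or without 1500 µM compound, no iron restriction. Cells lysed with 50 µM β/δ-biliverdin added as internal standard. Biliverdin extracted into chloroform, converted to dimethyl esters, analysed by HPLC. α-Biliverdin peak integrated against the standard.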

Assay [1] concerns Pseudomonas aeruginosa. Nature of the assay: Growth inhibition of Pseudomonas aeruginosa MPA01 at <250 uM. It is filed as functional, organism-based. A digest of the protocol:
(§1)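 MPA01 grown 8 h at 37 °C, then diluted to OD600 0.05 in iron-restricted succinate minimal medium pH 7.0 with heme as iron source. Compound added from DMSO at 10-1500 µM. Incubated 10 h at 37 °C with aeration in 96-well format, then OD600 read.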

Assay [2] is described as follows: Binding affinity to Neisseria meningitidis heme oxygenase. A digest of the protocol: (§2)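 Fluorescence titration of purified apoprotein (1 µM; residual biliverdin removed by chromatofocusing) in 20 mM Tris-HCl pH 7.5. Compound added at 0.05-500 µM from DMSO stock. Mean of three experiments.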
A further assay concerns the target T1, Heme oxygenase (Pseudomonas aeruginosa, UniProt O69002).
T1 sequence (O69002 whole entry): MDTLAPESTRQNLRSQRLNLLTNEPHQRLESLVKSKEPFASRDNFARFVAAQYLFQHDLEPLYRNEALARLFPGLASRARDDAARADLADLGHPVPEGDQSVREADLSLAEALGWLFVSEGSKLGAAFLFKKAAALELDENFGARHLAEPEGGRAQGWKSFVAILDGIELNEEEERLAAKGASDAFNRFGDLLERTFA
Put plainly: Binding affinity to Pseudomonas aeruginosa heme oxygenase. In a few lines: as §2

Assay [3] concerns Pseudomonas aeruginosa. Nature of the assay: Growth inhibition of Pseudomonas aeruginosa MPA01 in presence of haemoglobin. The format is functional. On the set-up: scale not given: the % may be the effect or the level left. In a few lines:
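MPA01 diluted to OD600 0.05 in succinate minimal medium pH 7.0 with 25 µM hemoglobin as sole iron source, with or without compound (DMSO). 10 h endpoint OD600 at 0-1500 µM, or hourly OD600 over 12 h at 500 µM, 37 °C with aeration. Compared with 40 µM Fe(III) pyoverdine cultures. Mean of three experiments.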

In assay [4] the test system is Pseudomonas aeruginosa. Put plainly: Growth inhibition of Pseudomonas aeruginosa MPA01 at >250 uM. It is filed as functional, organism-based. In a few lines: as §1

As to `O=C(NNC(=O)c1ccncc1)c1ccncc1`, the outcome with Neisseria meningitidis and in the assay with Pseudomonas aeruginosa [1] was inactive.
As usually defined, the pKd is the negative decadic logarithm of the Kd, by convention in mol/L. Consider `O=C(Nc1ccc(-c2cn3ccccc3n2)cc1)c1ccccc1[N+](=O)[O-]`, for which the result with Neisseria meningitidis was Active. The figures for the pKd (in assay [2]; on Heme oxygenase) were 4.68 and 5.21, respectively. Further, the outcome in the assay with Pseudomonas aeruginosa [1] was inactive.
On to `O=C(Cc1ccc(Cl)cc1)N/N=C/c1c[nH]c2ccccc12`, for which the Activity with Pseudomonas aeruginosa [3] turned out to be 40%. For the same compound, the outcome in the assay on Neisseria meningitidis and with Pseudomonas aeruginosa [4] was Active. The same compound had a pKd in assay [2] of 4.85. In addition, the outcome in the assay on Pseudomonas aeruginosa [1] was inactive.
`CN(C)c1ccc(/C=N/NC(=N)N)cc1`: the outcome with Neisseria meningitidis was Active. The same compound had a pKd in assay [2] of 4.64. The outcome in the assay on Pseudomonas aeruginosa [1] was inactive.
The like results for `N=C(N/N=C\c1cccnc1)N/N=C\c1cccnc1` were, in that order, “Active”, 4.91 and “inactive”.
Consider `O=C(O)/C=C/C(=O)Nc1ccc(Nc2ccccc2)cc1`, for which the Activity in the assay with Pseudomonas aeruginosa [3] stood at 40%. The outcome in the assay with Neisseria meningitidis and with Pseudomonas aeruginosa [4] was Active. Moreover, the values for the pKd (in assay [2]; at Heme oxygenase) were 4.81 and 4.70, respectively. In addition, in the assay with Pseudomonas aeruginosa [1], the outcome was inactive.
Regarding `O=C1C(O)=C/C(=N\c2ccccc2O)c2ccccc21`, the outcome with Neisseria meningitidis and in the assay on Pseudomonas aeruginosa [1] was inactive. Moreover, the negative-log Kd (pKd) was 4.54 in assay [2] and 4.14 at Heme oxygenase.
